Results taken from ChEMBL document CHEMBL2390911, “Synthesis and structure-activity relationships of 2-amino-3-carboxy-4-phenylthiophenes as novel atypical protein kinase C inhibitors” (Bioorg Med Chem Lett, 2013).

What was measured:
[1] = biological target: T1, Protein kinase C zeta type (Homo sapiens, UniProt Q05513); assay: Inhibition of atypical PKCzeta (unknown origin) using CREBtide as substrate incubated for 1 hr measured every 2.5 mins by ADP Quest assay
T1 sequence (Q05513 whole entry): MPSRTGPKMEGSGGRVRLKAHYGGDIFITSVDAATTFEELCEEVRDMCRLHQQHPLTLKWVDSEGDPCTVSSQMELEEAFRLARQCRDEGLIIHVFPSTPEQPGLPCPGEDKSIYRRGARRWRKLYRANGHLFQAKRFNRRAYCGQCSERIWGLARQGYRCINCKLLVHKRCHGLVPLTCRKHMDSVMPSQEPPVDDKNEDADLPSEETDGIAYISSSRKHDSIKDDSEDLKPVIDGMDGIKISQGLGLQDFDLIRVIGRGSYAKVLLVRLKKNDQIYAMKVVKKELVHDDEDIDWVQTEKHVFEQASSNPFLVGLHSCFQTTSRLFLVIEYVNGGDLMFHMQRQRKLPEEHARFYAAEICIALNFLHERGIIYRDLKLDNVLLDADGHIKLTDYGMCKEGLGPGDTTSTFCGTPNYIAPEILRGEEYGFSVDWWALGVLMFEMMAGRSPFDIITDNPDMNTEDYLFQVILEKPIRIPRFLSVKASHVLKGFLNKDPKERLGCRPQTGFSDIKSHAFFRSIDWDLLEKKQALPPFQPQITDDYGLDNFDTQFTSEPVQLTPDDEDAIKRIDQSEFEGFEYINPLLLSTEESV

[2] = biological target: T1, Protein kinase C zeta type; assay: Inhibition of atypical PKCzeta in HEK293 cells assessed as TNF-induced NFkappaB activation incubated for 3 hrs prior to TNF induction measured after 5 hrs by bright-glo luciferase reporter gene assay; format: cell-based
[3] = Inhibition of atypical PKCzeta in bovine retinal endothelial cells assessed as TNFalpha/VEGF-induced endothelial permeability preincubated for 30 mins followed by TNFalpha induction for 1 hr and VEGF induction for 30 mins measured every 30 mins for 4 hrs by Transwell assay; format: cell-based; conditions: Bos taurus, Endothelial cell
How it was run: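 Retinal endothelial monolayers were given a 5-point compound dose-response, then VEGF/TNF was added for 1.5 h. Flux of 70kDa RITC-dextran across the monolayer was the read-out. Data are the mean of at least n≥8, repeated in independent experiments. EC50 was derived from a variable-slope dose-response fit.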

[4] = biological target: Voltage-gated inwardly rectifying potassium channel KCNH2 (Homo sapiens, UniProt Q12809); assay: Inhibition of human ERG
[5] = biological target: T2, Protein kinase C iota type (Homo sapiens, UniProt P41743); assay: Inhibition of atypical PKCiota (unknown origin) using CREBtide as substrate incubated for 1 hr measured every 2.5 mins by ADP Quest assay
T2 sequence (P41743 whole entry): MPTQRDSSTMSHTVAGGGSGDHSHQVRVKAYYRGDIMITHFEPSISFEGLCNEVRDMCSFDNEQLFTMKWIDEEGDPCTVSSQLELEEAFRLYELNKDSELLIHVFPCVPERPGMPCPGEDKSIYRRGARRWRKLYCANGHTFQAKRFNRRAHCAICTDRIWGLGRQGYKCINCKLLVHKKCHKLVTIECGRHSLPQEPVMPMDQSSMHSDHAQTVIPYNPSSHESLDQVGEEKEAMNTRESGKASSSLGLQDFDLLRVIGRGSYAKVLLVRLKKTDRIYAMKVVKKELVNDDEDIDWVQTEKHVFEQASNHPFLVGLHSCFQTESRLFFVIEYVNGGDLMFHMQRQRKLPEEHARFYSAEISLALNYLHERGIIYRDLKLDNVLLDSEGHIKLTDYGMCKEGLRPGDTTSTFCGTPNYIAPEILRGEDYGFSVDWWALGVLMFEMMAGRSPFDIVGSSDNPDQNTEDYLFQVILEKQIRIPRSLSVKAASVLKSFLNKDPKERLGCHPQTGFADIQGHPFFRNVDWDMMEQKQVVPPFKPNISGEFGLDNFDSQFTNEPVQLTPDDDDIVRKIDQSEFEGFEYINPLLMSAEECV

Voltage-gated inwardly rectifying potassium channel KCNH2, sequence (Q12809 whole entry): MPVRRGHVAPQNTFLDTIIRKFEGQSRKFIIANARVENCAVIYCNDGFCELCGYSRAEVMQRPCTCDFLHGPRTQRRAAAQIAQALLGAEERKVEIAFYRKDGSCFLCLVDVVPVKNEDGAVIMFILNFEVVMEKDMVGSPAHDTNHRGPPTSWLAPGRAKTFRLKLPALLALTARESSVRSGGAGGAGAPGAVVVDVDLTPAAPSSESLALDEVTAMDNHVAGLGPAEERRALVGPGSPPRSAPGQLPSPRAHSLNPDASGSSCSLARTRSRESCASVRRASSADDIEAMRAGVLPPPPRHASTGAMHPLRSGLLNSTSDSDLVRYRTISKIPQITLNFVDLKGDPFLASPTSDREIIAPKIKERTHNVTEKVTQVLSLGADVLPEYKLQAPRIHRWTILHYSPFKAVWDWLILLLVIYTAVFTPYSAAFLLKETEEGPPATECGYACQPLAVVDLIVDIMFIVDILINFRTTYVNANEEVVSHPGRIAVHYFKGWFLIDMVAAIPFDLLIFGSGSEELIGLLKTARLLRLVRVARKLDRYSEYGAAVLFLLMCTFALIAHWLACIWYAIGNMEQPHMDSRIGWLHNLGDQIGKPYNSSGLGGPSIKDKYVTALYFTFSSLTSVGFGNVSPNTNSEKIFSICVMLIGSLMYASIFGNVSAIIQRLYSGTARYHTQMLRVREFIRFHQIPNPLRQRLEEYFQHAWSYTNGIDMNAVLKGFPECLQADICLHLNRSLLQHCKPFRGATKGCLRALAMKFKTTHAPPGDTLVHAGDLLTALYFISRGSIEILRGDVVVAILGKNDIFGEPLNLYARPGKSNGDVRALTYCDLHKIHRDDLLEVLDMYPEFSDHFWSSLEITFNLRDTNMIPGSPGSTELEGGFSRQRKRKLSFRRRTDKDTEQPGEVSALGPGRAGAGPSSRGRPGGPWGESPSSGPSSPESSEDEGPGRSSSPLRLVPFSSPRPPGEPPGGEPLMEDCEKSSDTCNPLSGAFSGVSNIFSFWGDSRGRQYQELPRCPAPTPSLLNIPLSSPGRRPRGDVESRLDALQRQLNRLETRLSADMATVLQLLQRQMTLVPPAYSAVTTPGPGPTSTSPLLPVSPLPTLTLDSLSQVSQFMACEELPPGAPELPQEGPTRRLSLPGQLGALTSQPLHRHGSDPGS

SMILES	IC50 [1]	EC50 [2]	EC50 [3]	IC50 [5]	IC50 [4]
COc1ccc(-c2csc(N)c2C(=O)OCc2ccccc2)cc1OC	6000 nM	2 nM	–	–	–
CCOC(=O)c1c(-c2ccc(N(C)C)cc2)csc1N	–	–	280 nM	900 nM	> 10000 nM
COc1ccc(-c2csc(N)c2C(=O)OC(C)C)cc1OC	–	–	–	–	> 10000 nM
CCOC(=O)c1c(-c2ccc3c(c2)OCO3)csc1N	2000 nM	2 nM	20 nM	2000 nM	–

Further compounds by falling EC50 [2], results first:

IC50 [1]	EC50 [2]	EC50 [3]	IC50 [5]	SMILES	IC50 [4]
4000 nM	10 nM	–	–	CCOC(=O)c1c(-c2ccc(OC)cc2F)csc1N	–
–	3 nM	1 nM	–	O=C(c1ccc(Nc2nccc(-c3cc4ccccc4s3)n2)cc1)N1CCC(N2CCCC2)CC1	–
–	1 nM	> 100 nM	900 nM	COc1cccc(COC(=O)c2c(-c3ccc(OC)c(OC)c3)csc2N)c1	1000 nM
2000 nM	1 nM	270 nM	–	CCOC(=O)c1c(-c2ccc(N)cc2)csc1N	–
